Results on twelve compounds are retold here after publication PMC9931008 (Journal of Food and Drug Analysis, 2022).

Where two headings read alike, the source gives them in different places. Where only a bound is given, the exact number is not on record here.

For series [1], the system named is nifedipine oxidation (NFO) activity. Format: in vitro ADME, rat. The note with it: rat, probe nifedipine; for IC50: rat hepatic (liver) microsomes, IC50, NFO activity, Liver, ingredient, 10-min NADPH-fortified pre-incubation; for inhibition at 100 µM: rat hepatic and intestinal microsomes.
The conditions of series [2]: cited from earlier work; for Cmax: read-out: Cmax levels of plasma, rats orally treated with a single dose of 8 g/kg lyophilized SMS.
For series [3] the following is noted: rat plasma; nifedipine 3 mg/kg oral; control group (water).
Series [4] has as its system nifedipine oxidation (NFO) activities in rat hepatic microsomes. It is filed as in vitro ADME. As to conditions: read-out: IC50, NFO activity, Liver; ingredient; 10-min NADPH-fortified pre-incubation.
The target in series [5] is T1, human CYP3A4 (Homo sapiens, UniProt P08684, S18F). The series is described as follows: Time-dependent inactivation kinetics of human CYP3A4. Format: in vitro ADME. In a few lines: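 Recombinant CYP3A4 was pre-incubated with NADPH and test compound (DMSO vehicle) for varying times, and residual NFO was measured. K_app is the slope of ln % remaining activity versus time. k_inact and K_I came from nonlinear fit of K_app = k_inact·I/(I+K_I), with double-reciprocal starting values. The partition ratio came from titrating remaining activity after 30-min incubation against inhibitor:CYP3A4 molar ratio. […] Means of three determinations.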

Series [6] addresses T2, NADPH-P450 reductase (CPR) (Homo sapiens, UniProt P16435).
T2 sequence (P16435 1-677): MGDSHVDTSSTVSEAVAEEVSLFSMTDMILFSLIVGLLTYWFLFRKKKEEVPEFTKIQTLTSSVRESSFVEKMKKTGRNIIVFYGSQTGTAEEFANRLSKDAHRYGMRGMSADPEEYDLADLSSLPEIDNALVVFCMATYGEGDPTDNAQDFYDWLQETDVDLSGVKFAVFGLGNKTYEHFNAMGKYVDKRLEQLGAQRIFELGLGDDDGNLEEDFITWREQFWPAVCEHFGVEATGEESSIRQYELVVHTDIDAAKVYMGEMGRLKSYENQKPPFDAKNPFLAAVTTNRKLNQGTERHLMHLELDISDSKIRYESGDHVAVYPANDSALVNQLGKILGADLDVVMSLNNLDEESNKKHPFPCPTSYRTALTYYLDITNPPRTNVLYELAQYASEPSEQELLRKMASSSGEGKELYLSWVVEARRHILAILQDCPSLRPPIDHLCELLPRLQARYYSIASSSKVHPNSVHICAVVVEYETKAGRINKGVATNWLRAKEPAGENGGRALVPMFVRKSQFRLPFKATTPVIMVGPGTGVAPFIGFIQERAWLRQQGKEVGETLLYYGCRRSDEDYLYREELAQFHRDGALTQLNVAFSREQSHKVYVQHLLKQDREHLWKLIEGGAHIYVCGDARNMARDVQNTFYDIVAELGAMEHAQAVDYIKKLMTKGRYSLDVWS
The series is described as follows: Dialysis experiment, CPR activity. It is filed as in vitro ADME. The note with it: recombinant CYP3A4 system. The gist of the method:
(§1)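 E. coli membranes co-expressing human CYP3A4 and CPR (20 nM) were incubated 30 min at 37 °C with 3–20 μM test compound and an NADPH-generating system (pH 7.4), with DMSO vehicle controls. They were dialysed (10 kDa) at 4 °C against phosphate/0.1 mM EDTA with three 30-min buffer changes. […] Means of three determinations.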

The subject of series [7] is nifedipine oxidation (NFO) activities in rat intestinal microsomes. It is filed as in vitro ADME. As to conditions: read-out: IC50, NFO activity, Intestine; ingredient; 10-min NADPH-fortified pre-incubation.
The target in series [8] is T1, human CYP3A4. Format: in vitro ADME. The note with it: for Ratio IC50(+)/IC50(−): IC50 shift after 10-min pre-incubation; for IC50: NFO activity; for Predicted threshold of unbound inhibitor concentration causing a 2-fold AUC increase: high-throughput method from IC50 values.
The target of series [9] is T1, human CYP3A4. The series is described as follows: Dialysis experiment, remaining NFO activity. Format: in vitro ADME. The note with it: 30-min NADPH-fortified pre-incubation. In a few lines:
as §1

Series [10] is described as follows: Literature pharmacokinetics of herbal ingredients in rats. Format: in vivo. As to conditions: SMS once daily, estimated from half-life.
Setting [11] is: linear regression of double reciprocal plots (r = 0.97).
The mark [12] stands for this setting: nonlinear regression analysis (r = 0.98).
Setting [13] is: rats treated with 8 g/kg lyophilized SMS.
The mark [14] stands for this setting: IC50(+), 10-min NADPH-fortified pre-incubation.
The mark [15] stands for this setting: IC50(−), without pre-incubation.

In series [1], `COc1cc(C[C@H]2C(=O)OC[C@@H]2Cc2ccc(OC)c(OC)c2)ccc1O` [Arctigenin] had an IC50 greater than 100 µM and an inhibition at 100 µM of no more than 50%.

With `CC(C)=CCC/C(C)=C/COc1c2ccoc2cc2oc(=O)ccc12` [Bergamottin, bergamottin, reference compound], in [2] (rats), the tmax is 0.5 h.

With `COC(=O)c1c(C)nc(C)c(C(=O)OC)c1-c1ccccc1[N+](=O)[O-]` [Dehydronifedipine], in series [3], the “AUC0−t of dehydronifedipine” value was 100 ± 10 ng·h/mL, the “AUC0−∞ of dehydronifedipine” value amounted to 130 ± 10 ng·h/mL, the Cmax of dehydronifedipine is 40 ± 10 ng/mL and the t1/2 of dehydronifedipine is recorded as 2.36 ± 0.33 h. The compound further came in with a tmax of dehydronifedipine in [3] of 0.54 ± 0.10 h.

In series [1], `CC(C)=CCC[C@](C)(O[C@@H]1O[C@H](CO[C@@H]2O[C@H](CO)[C@@H](O)[C@H](O)[C@H]2O)[C@@H](O)[C@H](O)[C@H]1O)[C@H]1CC[C@]2(C)[C@@H]1[C@H](O)C[C@@H]1[C@@]3(C)CC[C@H](O[C@@H]4O[C@H](CO)[C@@H](O)[C@H](O)[C@H]4O[C@@H]4O[C@H](CO)[C@@H](O)[C@H](O)[C@H]4O)C(C)(C)[C@@H]3CC[C@]12C` [Ginsenoside Rb1, ginsenoside Rb1] returned a half-maximal inhibitory concentration (IC50) greater than 100 µM.

In the case of `CC(C)=CCC[C@](C)(O[C@@H]1O[C@H](CO)[C@@H](O)[C@H](O)[C@H]1O)[C@H]1CC[C@]2(C)[C@@H]1[C@H](O)C[C@@H]1[C@@]3(C)CC[C@H](O[C@@H]4O[C@H](CO)[C@@H](O)[C@H](O)[C@H]4O[C@@H]4O[C@H](CO)[C@@H](O)[C@H](O)[C@H]4O)C(C)(C)[C@@H]3CC[C@]12C` [Ginsenoside Rd, ginsenoside Rd], inhibition in series [1] was half-maximal at 80.2 ± 33.3 µM (IC50).

On to `Cc1c(O)c(C)c2c(c1O)C(=O)[C@H](Cc1ccc3c(c1)OCO3)CO2` [Methylophiopogonanone A, methylophiopogonanone A], for which the IC50 in series [4] is 16.8 ± 2.6 µM; in series [7], 11.6 ± 0.7 µM; in series [8] (10-min NADPH-fortified pre-incubation), 17.4 ± 2.1 µM; in series [8] (without pre-incubation), 36.5 ± 7 µM. Besides, in series [2] (rats treated with Qingzao Jiufei decoction (4.6 g/kg)), the half-life was 8 to 9 h. For the same compound, in [5] (30 min incubation, molar ratio metabolized per CYP3A4 inactivated), the partition ratio came out at 54. Moreover, in series [5] (30 min incubation, titration of remaining NFO activity), the turnover number is given as 55. Further, the “apparent KI” value in [5] (setting [11]) was 9.1 µM; in series [5] (setting [12]), 13.3 ± 5.9 µM. The kinact turned out to be 0.058 min⁻¹ in [5] (setting [11]) and 0.068 ± 0.009 min⁻¹ in [5] (setting [12]). Moreover, the “predicted threshold for causing a 2-fold increase in AUC” value in series [5] (using inhibition constants (inactivation kinetics)) was 79.7 nM. Besides, the “CPR activity before or after dialysis” value in series [6] is given as “not affected”. Further, the “Ratio IC50(+)/IC50(−)” value in [8] stood at 0.48. In addition, the “Predicted threshold of unbound inhibitor concentration causing a 2-fold AUC increase” value in [8] is given as 45.0 nM. Further, the “inhibition of NFO after dialysis” value in [9] was “could not be restored”.

On to `C[C@@H]1CC[C@@]2(OC1)O[C@H]1C[C@H]3[C@@H]4CC=C5C[C@@H](O)C[C@@H](O[C@@H]6O[C@H](C)[C@H](O)[C@H](O[C@@H]7OC[C@@H](O)[C@H](O)[C@H]7O)[C@H]6O[C@@H]6O[C@@H](C)[C@H](O)[C@@H](O)[C@H]6O)[C@]5(C)[C@H]4CC[C@]3(C)[C@H]1[C@@H]2C` [Ophiopogonin D, ophiopogonin D], for which the IC50 in series [4] and in [7] was greater than 100 µM each time.

In turn, `CC1(C)CCC[C@](C)([C@H]2CC[C@]3(C)[C@@H]2[C@H](O)C[C@@H]2[C@@]4(C)CC[C@H](O)C(C)(C)[C@@H]4[C@@H](O)C[C@]23C)O1` [Panaxatriol, panaxatriol] showed an IC50 in series [1] greater than 100 µM.

As for `CC(C)=CCC[C@](C)(O)[C@H]1CC[C@]2(C)[C@@H]1[C@H](O)C[C@@H]1[C@@]3(C)CC[C@H](O)C(C)(C)[C@@H]3[C@@H](O)C[C@]12C` [Protopanaxatriol, protopanaxatriol], the IC50 in [4] and in series [7] was greater than 100 µM in each case.

In series [1], `C[C@@H]1CC[C@@]2(OC1)O[C@H]1C[C@H]3[C@@H]4CC=C5C[C@@H](O)C[C@@H](O)[C@]5(C)[C@H]4CC[C@]3(C)[C@H]1[C@@H]2C` [Ruscogenin, ruscogenin] registered an IC50 greater than 100 µM and an inhibition at 100 µM of no more than 50%.

`COc1cc2c(c(OC)c1OC)-c1c(cc3c(c1OC)OCO3)CC(C)C(C)C2` (centres unmarked) [Schisandrin B]: the figures for the tmax in [2] (SMS (8 g/kg)-treated rats) and in series [2] (Schisandra Fructus extract (5 g/kg)-treated rats) were 1.6 h and 4.1 h, respectively. In addition, the half-life in series [2] (setting [13]) is listed as 7 h. Moreover, the highest concentration (Cmax) in series [2] was 28.6 nM. Also, the concentration for half-maximal inhibition (IC50) amounted to 8.9 ± 1.4 µM in series [7], 1.5 ± 0.2 µM in series [8] (setting [14]) and 6.1 ± 1.4 µM in series [8] (setting [15]). In addition, the “Ratio IC50(+)/IC50(−)” value in series [8] is given as 0.25. Besides, the “Predicted threshold of unbound inhibitor concentration causing a 2-fold AUC increase” value in series [8] is on record as 7.69 nM.

As to `COc1cc2c(c(OC)c1OC)-c1c(cc3c(c1OC)OCO3)C[C@H](C)[C@](C)(O)[C@H]2OC(=O)c1ccccc1` [Schisantherin A, schisantherin A], in series [2] (SMS (8 g/kg)-treated rats), the tmax is 2.3 h. In addition, the half-life in series [2] (setting [13]) is on record as 30 h. In [2], the maximum concentration (Cmax) is 7.1 nM. Further, the “time required for accumulating to reach the steady-state” value in [10] is on record as “at least 8 days”. Further, the IC50 in [8] (setting [14]) is 0.06 ± 0.01 µM; in series [8] (setting [15]), 0.17 ± 0.05 µM. Also, the “Ratio IC50(+)/IC50(−)” value in series [8] was 0.35. In addition, in series [8], the “Predicted threshold of unbound inhibitor concentration causing a 2-fold AUC increase” value is recorded as 0.34 nM.
